Reference: ChEMBL document CHEMBL3576784, “Azolylthioacetamide: A Highly Promising Scaffold for the Development of Metallo-β-lactamase Inhibitors” (ACS Med Chem Lett, 2015)

Substrate: C[C@@H](O)[C@H]1C(=O)N2C(C(=O)O)=C(SCCNC=N)C[C@H]12
Assay: Activity of Aeromonas veronii metallo-beta-lactamase ImiS
Outline: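 Purified enzyme; initial rates of imipenem hydrolysis followed by UV spectrophotometry (262 or 300 nm) in 50 mM Tris pH 7.0, 25 °C. Substrate 24–140 μM, inhibitor 0–10 μM. Rates in triplicate and averaged. Inhibition mode from Lineweaver–Burk plots. Ki from fits of initial velocity vs substrate concentration at each inhibitor level.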

B1: Beta-lactamase (Aeromonas veronii), O31272 (protein)
chain: MMKGWIKCGLAGAVVLMASFWGGSVRAAGMSLTQQVSGPVYVVEDNYYVQENSMVYFGAKGVTVVGATWTPDTARELHKLIKRVSRKPVLEVINTNYHTDRAGGNAYWKSIGAKVISTRQTRDLMKSDWAEIVAFTRKGLPEYPDLPLVLPNVVHEGDFTLQEGKLRAFYLGPAHSPDGIFVYFPDQQVLYGNCILKEKLGNLSFADVKAYPQTLERLKAMKLPIKTVVGGHDSPLHGPELIDHYEALIKAASQS
Km: 99 µM
kcat: 255 s⁻¹
